Legend:
Homo sapiens [1] = organism: Homo sapiens; assay: Cytotoxicity against the cancer cell lines prostate DU-145; type: functional
In short: (§1)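 Human tumor cell line panel (about 55 lines) exposed to compound across 10^-4 to 10^-8 M. GI50 is the concentration giving 50% growth inhibition; values outside the range are set to the range limits.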

Homo sapiens [2] = organism: Homo sapiens; assay: Cytotoxicity against the cancer cell lines melanoma UACC-62; type: functional; in short: as §1
Homo sapiens [3] = organism: Homo sapiens; assay: Cytotoxicity against the cancer cell lines breast MDA-MB-435; type: functional; in short: as §1
Homo sapiens [4] = organism: Homo sapiens; assay: Cytotoxicity against the cancer cell lines lung HOP-62; type: functional; in short: as §1
Tubulin = Tubulin (Bos taurus, UniProt Q6B856+Q862L2+Q862F3); assay: Inhibition of tubulin polymerization measured at 12 uM tubulin concentration.; type: protein assay
In short: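 Bovine brain tubulin, electrophoretically homogeneous, at 1.2 mg/mL (12 μM), preincubated at 26 °C with varying compound concentrations (up to 40 μM), then chilled on ice before GTP was added. Polymerization at 26 °C followed by turbidity at 350 nm, with extent read at 20 min. IC50 determined graphically from at least two independent assays.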

Homo sapiens [5] = organism: Homo sapiens; assay: Cytotoxicity against the cancer cell lines CNS SF-539; type: functional; in short: as §1
Homo sapiens [6] = organism: Homo sapiens; assay: Cytotoxicity against the cancer cell lines ovarian OVCAR-3; type: functional; in short: as §1
Homo sapiens [7] = organism: Homo sapiens; assay: Cytotoxicity against the cancer cell lines renal SN12C; type: functional; in short: as §1
Homo sapiens [8] = organism: Homo sapiens; assay: Cytotoxicity against the cancer cell lines colon HCT116; type: functional; in short: as §1

Compound | GI50 (Homo sapiens [1]) [µM] | GI50 (Homo sapiens [2]) [µM] | GI50 (Homo sapiens [3]) [µM] | GI50 (Homo sapiens [4]) [µM] | IC50 (Tubulin) [µM] | GI50 (Homo sapiens [5]) [µM] | GI50 (Homo sapiens [6]) [µM] | GI50 (Homo sapiens [7]) [µM] | GI50 (Homo sapiens [8]) [µM]
CC#Cc1cc2c(cc1O)CC[C@@H]1[C@@H]2CC[C@]2(C)[C@@H](O)CC[C@@H]12 | 3.6 | 0.5 | 0.13 | 1.7 | 4.9 | 0.95 | 0.34 | 6.9 | 0.48
C[C@]12CC[C@@H]3c4cc(C#N)c(O)cc4CC[C@H]3[C@@H]1CC[C@@H]2O | 34 | 6.1 | > 100 | 56 | > 40 | > 100 | > 100 | 48 | > 100
C[C@]12CC[C@@H]3c4cc(OCCO)c(O)cc4CC[C@H]3[C@@H]1CC[C@@H]2O | 16 | 13 | 16 | 18 | 9.6 | 11 | 8.7 | 19 | 15
C[C@]12CC[C@@H]3c4cc(C#Cc5ccccc5)c(O)cc4CC[C@H]3[C@@H]1CC[C@@H]2O | 16 | 12 | 16 | 14 | > 40 | 16 | 14 | 11 | 14
CN(C)CC/N=C/c1cc2c(cc1O)CC[C@@H]1[C@@H]2CC[C@]2(C)[C@@H](O)CC[C@@H]12 | 22 | 17 | 19 | 19 | > 40 | 22 | 21 | 22 | 15
C#Cc1cc2c(cc1O)CC[C@@H]1[C@@H]2CC[C@]2(C)[C@@H](O)CC[C@@H]12 | 10 | 4.8 | 2.2 | 6.2 | 13 | 2.3 | 3.8 | 6.4 | 3.9
C[C@]12CC[C@@H]3c4cc(/C=C/CO)c(O)cc4CC[C@H]3[C@@H]1CC[C@@H]2O | 0.9 | 0.47 | 0.052 | 5.5 | 6.3 | 0.25 | 5.3 | 6.2 | 0.47
COc1cc(/C=C/c2cc3c(cc2O)CC[C@@H]2[C@@H]3CC[C@]3(C)[C@@H](O)CC[C@@H]23)cc(OC)c1OC | 2.8 | 2.7 | 4.4 | 3.6 | > 40 | 2 | 3.2 | 2.4 | 3.2
C[C@]12CC[C@@H]3c4cc(/C=N/CCO)c(O)cc4CC[C@H]3[C@@H]1CC[C@@H]2O | 20 | 16 | 17 | 23 | > 40 | 13 | 19 | 18 | 11
COc1cc2c(cc1O)CC[C@@H]1[C@@H]2CC[C@]2(C)[C@@H](O)CC[C@@H]12 [2-METHOXYESTRADIOL] | 1.8 | 0.36 | 0.08 | 0.7 | 4.7 | 0.32 | 0.21 | 0.95 | 0.47

From ChEMBL document CHEMBL1135629, “The effect of exchanging various substituents at the 2-position of 2-methoxyestradiol on cytotoxicity in human cancer cell cultures and inhibition of tubulin polymerization” (J Med Chem, 2002)
